The values that follow come from ChEMBL document CHEMBL3228045, “1-(Dichloroacetyl)-1,2,3,4-tetrahydro-6-quinolinol esters. New potent antiamebic agents” (J Med Chem, 1979).

The nature of data set [1]: Antiamebic activity against Entamoeba criceti infected in hamster assessed as reduction of trophozoites in cecum administered intragastric gavage bid for three consecutive days by microscopy. The data set is classed as functional. The note with it: Caecum, po. The method in brief:
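Vehicle: 10% gelatin suspension, given by intragastric gavage in two split portions daily (morning and afternoon) for 3 consecutive days, dosed as (mg/kg)/day. Colony infection rate was at least 90%. Five hamsters per group at three twofold dose levels. The day after the last dose, cecal-wall scrapings in saline were examined microscopically at 43×. An animal with no trophozoites counted as cleared.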

The subject of data set [2] is Hamster. Put plainly: Toxicity in hamster assessed as mortality at 10 mg/kg, po by acute test. The data set is classed as organism-based. Set-up: dose 10 mg/kg, route oral. The note with it: cricetinae, in vivo.
The subject of data set [3] is Rattus norvegicus. The experiment in a line: Toxicity in rat assessed as mortality at 10 mg/kg, po by acute test. The data set is classed as organism-based. Details: dose 10 mg/kg, route oral. The note with it: in vivo.
Data set [4] is described as follows: Antiamebic activity against trophozoite form of Entamoeba criceti infected in hamster assessed as reduction in spontaneous infection in cecum administered intragastric gavage as single dose by microscopy. The class given is functional. The note with it: Caecum, po. The essentials:
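Hamsters with spontaneous Entamoeba criceti infection were given one oral dose of drug. ED50 is reported ± SE in mg/kg po.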

Data set [5] is described as follows: Antiamebic activity against Entamoeba criceti infected in hamster assessed as reduction of trophozoites in cecum administered intragastric gavage as four dose by microscopy. The class given is functional. The conditions noted are these: Caecum, po.

Where only a bound is given, the exact number is not on record here.

For the compound `O=C(Oc1ccc2c(c1Cl)CCCN2C(=O)C(Cl)Cl)c1cccs1`, the ED50 in data set [1] was 0.22 mg/kg.
Regarding `O=C(Oc1ccc2c(c1)CCCN2C(=O)C(Cl)Cl)c1ccco1` [QUINFAMIDE], the Activity entry in data set [2] and in data set [3] was “Non-toxic” each time. The results for the ED50 in data set [4] and in data set [1] were 0.75 mg/kg and 0.2 mg/kg, respectively.
Consider `O=C(Oc1ccc2c(c1Br)CCCN2C(=O)C(Cl)Cl)c1cccs1`, for which the median effective dose (ED50) in data set [1] came out at 1.24 mg/kg.
Still for that read-out and setting: for `O=C(CCl)N1CCCc2cc(O)ccc21` the value was 2 mg/kg; for `CCCCCC(=O)Oc1ccc2c(c1)CCCN2C(=O)C(Cl)Cl`, 1.75 mg/kg.
Still for that read-out and setting: for `CN(C(=O)C(Cl)Cl)c1ccc(OC(=O)c2ccco2)cc1` [DILOXANIDE FUROATE] the value was above 3.2 mg/kg.
On to `CCOCCN(Cc1ccc(Oc2ccc([N+](=O)[O-])cc2)cc1)C(=O)C(Cl)Cl` [ETOFAMIDE], for which the ED50 in data set [5] came out at 0.38 mg/kg.
Consider `CCCC(=O)Oc1ccc2c(c1)CCCN2C(=O)C(Cl)Cl`, for which the ED50 in data set [1] was determined as 0.75 mg/kg.
Turning to `O=C(Oc1ccc2c(c1Br)CCCN2C(=O)C(Cl)Cl)c1ccco1`, the ED50 in data set [1] was determined as 0.39 mg/kg.
The same measure, in the same setting: the figure for `CNC(=O)Oc1ccc2c(c1)CCCN2C(=O)C(Cl)Cl` is 5.7 mg/kg.
For the compound `O=C(Oc1ccc2c(c1)CCCN2C(=O)C(Cl)Cl)c1ccccc1`, the median effective dose (ED50) in data set [4] is 1.6 mg/kg; in data set [1], 0.2 mg/kg.
In the case of `O=C(N1CCCc2cc(O)ccc21)C(Cl)(Cl)Cl`, the ED50 in data set [1] amounted to 3 mg/kg.
On the same count and under the same terms, the figure for `O=C(C(Cl)Cl)N1CCCc2c1ccc(O)c2Br` is 0.56 mg/kg.
Take `O=C(Oc1ccc2c(c1)CCCN2C(=O)C(Cl)Cl)c1cccs1`: the ED50 in data set [4] was 4.8 mg/kg; in data set [1] it was 0.16 mg/kg.
On to `O=C(Oc1ccc2c(c1Cl)CCCN2C(=O)C(Cl)Cl)c1ccco1`, for which the ED50 in data set [1] was 0.21 mg/kg.
The same measure, in the same setting: for `O=C(C(Cl)Cl)N1CCCc2c1ccc(O)c2Cl` the value was 0.5 mg/kg.
Still for that read-out and setting: the figure for `O=C(C(Cl)Cl)N1CCCc2cc(O)ccc21` is 1.2 mg/kg.
